From ChEMBL document CHEMBL1148927, “A novel antimicrobial indolizinium alkaloid from Aniba panurensis” (J Nat Prod, 2004) come the findings set out here.

Structures are written as SMILES. Active and inactive are the calls of the source. The calls are words filed in the database; no cut-off is given here.

Data set [1] relates to Enterococcus faecium. The experiment in a line: […] activity against Enterococcus faecium 1438 at 100 ug/mL after 18 hrs by broth microdilution assay. The data set is classed as functional, organism-based. The procedure, abridged: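 E. faecium 1438 clinical isolate grown at 37 °C with 100 rpm shaking in Todd Hewitt broth with 0.5% yeast extract and 2% NaCl to exponential phase. Culture adjusted to A600 0.3, then diluted 1:1000. Added to dried sample in wells, incubated 18 h, and growth read at A650 against medium-only cultures. Chloramphenicol 100 µg/mL was the inhibition control.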
For orientation: Dilution methods test growth across graded concentrations, often in twofold steps.

The test system of data set [2] is Staphylococcus aureus. The experiment in a line: […] activity against Staphylococcus aureus 385 at 100 ug/mL after 24 hrs by broth microdilution assay.
Data set [3] can be described thus: Lipophilicity, log K in octanol water. In kind it is physicochemical.
For the next data set, the system named is Pichia kudriavzevii. Description: Antifungal activity against Candida krusei ATCC 6258 by broth microdilution assay. In kind it is functional. The method, boiled down: (§1)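 Broth microdilution in RPMI 1640 buffered with MOPS, following NCCLS guidelines; values reported as MIC90.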
A short description of data set [4]: Toxicity in sheep red blood cells assessed as hemolysis after 2 hrs. In kind it is cell-based, Ovis aries. The settings on record: erythrocyte. The method, boiled down:
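Sheep red blood cells at 4% final in 0.2 mL, with samples serially diluted in phosphate-buffered saline; highest dose contained 5% DMSO. Incubated 2 h at 37 °C, then 0.1 mL taken to measure hemolysis.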

Another data set deals with Clavispora lusitaniae. Description: Antifungal activity against Candida lusitaniae by broth microdilution assay. The data set is classed as functional. The procedure, abridged:
as §1

In data set [5] the test system is Staphylococcus aureus. The experiment in a line: […] activity against Staphylococcus aureus 385 after 24 hrs by broth microdilution assay.
The next data set has as its system Candida albicans. Description: Antifungal activity against Candida albicans 99-788 after 24 hrs by broth microdilution assay. The data set is classed as functional. The method, boiled down: (§2)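 Clinical isolates grown in YM broth at 37 °C with shaking at 100 rpm to exponential phase, adjusted to A600 = 0.3, then diluted 1:150 (C. albicans) or 1:128 (C. neoformans). Samples dried in wells, culture added, and tested top dose 250 µg/mL plus five 2-fold dilutions. Incubation 24 h (C. albicans) or 72 h (C. neoformans). A650 read; MIC50 = concentration lowering A650 ≥50% vs medium-only cultures.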

In another data set the test system is Nakaseomyces glabratus. Description: Antifungal activity against Candida glabrata by broth microdilution assay. In kind it is functional. The procedure, abridged: as §1
For data set [6], the system named is Enterococcus faecium. The experiment in a line: […] activity against Enterococcus faecium 1438 by broth microdilution assay. In kind it is functional.
Another data set concerns Candida parapsilosis. The experiment in a line: Antifungal activity against Candida parapsilosis ATCC 22019 by broth microdilution assay. The data set is classed as functional. The following applies: Lodderomyces parapsilosis. The procedure, abridged:
as §1

Data set [7] concerns Cryptococcus neoformans. The experiment in a line: Antifungal activity against Cryptococcus neoformans 96-1034 by broth microdilution assay. The data set is classed as functional. The method, boiled down: as §1
The subject of data set [8] is Cryptococcus neoformans. The experiment in a line: Antifungal activity against Cryptococcus neoformans 96-1034 after 72 hrs by broth microdilution assay. In kind it is functional. The method, boiled down:
as §2

With `O=C(N[C@H](CO)[C@H](O)c1ccc([N+](=O)[O-])cc1)C(Cl)Cl`, in the data set on Enterococcus faecium [1], the result was Active.
For the molecule `O=C(O)c1cn(C2CC2)c2cc(N3CCNCC3)c(F)cc2c1=O`, in the data set with Staphylococcus aureus [2], the outcome was Active.
A word on the MIC90: it is the lowest concentration that inhibits either 90% of growth or 90% of the strains tested, depending on the study. What is called MIC50 is an inhibitory concentration at the 50% level, which refers to growth in some studies and to a panel of isolates in others. Lower therefore signals higher susceptibility. In the case of `CCCCCCCC/C=C\c1c(C)c(/C=C\CCCCCCCC)c2[n+](c1C)CCC2.O=C([O-])C(F)(F)F` [ANIBAMINE], the “log K” value in [3] is 9.1. Moreover, the MIC90 in the data set on Pichia kudriavzevii stood at 0.5 µg/mL; against Clavispora lusitaniae, 1 µg/mL; in the data set with Candida albicans it was 0.5 µg/mL; with Nakaseomyces glabratus, 2 µg/mL; against Candida parapsilosis, 0.5 µg/mL; against Cryptococcus neoformans [7], 0.25 µg/mL. In data set [4], the Activity entry is “Toxic”. Moreover, the MIC50 against Staphylococcus aureus [5] was above 25 µg/mL; with Candida albicans, 0.25 µg/mL; in the data set on Enterococcus faecium [6] it was 0.25 µg/mL; against Cryptococcus neoformans [8], 0.25 µg/mL.
